Series [1] deals with T1, Disintegrin and metalloproteinase domain-containing protein 10 (Homo sapiens, UniProt O14672).
T1 sequence (O14672 whole entry): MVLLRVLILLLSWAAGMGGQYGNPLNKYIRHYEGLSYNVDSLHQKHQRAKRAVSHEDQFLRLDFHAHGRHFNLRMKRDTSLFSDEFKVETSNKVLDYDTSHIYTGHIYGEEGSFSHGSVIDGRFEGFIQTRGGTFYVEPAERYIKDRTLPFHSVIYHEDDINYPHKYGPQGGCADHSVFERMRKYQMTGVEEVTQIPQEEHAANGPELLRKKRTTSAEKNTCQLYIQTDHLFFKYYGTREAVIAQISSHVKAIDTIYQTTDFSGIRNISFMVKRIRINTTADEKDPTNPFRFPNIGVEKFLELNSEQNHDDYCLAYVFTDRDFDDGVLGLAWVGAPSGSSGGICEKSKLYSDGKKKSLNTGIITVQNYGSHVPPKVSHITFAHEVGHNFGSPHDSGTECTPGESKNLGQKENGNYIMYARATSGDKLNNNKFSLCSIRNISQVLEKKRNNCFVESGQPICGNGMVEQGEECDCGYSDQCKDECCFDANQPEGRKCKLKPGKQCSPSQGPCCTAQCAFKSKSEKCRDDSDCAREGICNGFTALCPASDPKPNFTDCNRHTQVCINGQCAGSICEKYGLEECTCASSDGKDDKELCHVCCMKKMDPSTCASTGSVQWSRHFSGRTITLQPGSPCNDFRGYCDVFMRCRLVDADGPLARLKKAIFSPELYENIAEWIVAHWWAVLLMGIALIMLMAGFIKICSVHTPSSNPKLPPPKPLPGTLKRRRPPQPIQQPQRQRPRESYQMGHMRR
Kind of series: Inhibition of ADAM10 (unknown origin) preincubated for 30 mins followed by substrate addition measured every 30 mins for 2 hrs by fluorescence assay. In a few lines: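 Enzyme at 30 nM (3× solution) in 10 mM Hepes, 0.001% Brij-35, pH 7.5. Inhibitor series of 10 points, 1:3, from 300 μM, preincubated 30 min at RT. Glycosylated substrate added from a 30 μM 3× solution. Fluorescence (ex 360/em 460 nm) read every 30 min for 2 h. Inhibition taken from hydrolysis rates against substrate-only and substrate-plus-enzyme wells.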

Series [2] addresses T2, 72 kDa type IV collagenase (Homo sapiens, UniProt P08253). Kind of series: Inhibition of MMP2 (unknown origin) using Mca-KLPGL-Dnp-AR as substrate preincubated for 30 mins followed by substrate addition measured after 1 hr by fluorescence assay. In a few lines: (§1)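 Inhibitor as 10-point 1:3 dilutions from 300 μM, 30 min at RT. Substrate added from a 30 μM 3× solution. Single fluorescence read (ex 324/em 393 nm) after 1 h at RT.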
Target sequence in this assay (P08253 whole entry): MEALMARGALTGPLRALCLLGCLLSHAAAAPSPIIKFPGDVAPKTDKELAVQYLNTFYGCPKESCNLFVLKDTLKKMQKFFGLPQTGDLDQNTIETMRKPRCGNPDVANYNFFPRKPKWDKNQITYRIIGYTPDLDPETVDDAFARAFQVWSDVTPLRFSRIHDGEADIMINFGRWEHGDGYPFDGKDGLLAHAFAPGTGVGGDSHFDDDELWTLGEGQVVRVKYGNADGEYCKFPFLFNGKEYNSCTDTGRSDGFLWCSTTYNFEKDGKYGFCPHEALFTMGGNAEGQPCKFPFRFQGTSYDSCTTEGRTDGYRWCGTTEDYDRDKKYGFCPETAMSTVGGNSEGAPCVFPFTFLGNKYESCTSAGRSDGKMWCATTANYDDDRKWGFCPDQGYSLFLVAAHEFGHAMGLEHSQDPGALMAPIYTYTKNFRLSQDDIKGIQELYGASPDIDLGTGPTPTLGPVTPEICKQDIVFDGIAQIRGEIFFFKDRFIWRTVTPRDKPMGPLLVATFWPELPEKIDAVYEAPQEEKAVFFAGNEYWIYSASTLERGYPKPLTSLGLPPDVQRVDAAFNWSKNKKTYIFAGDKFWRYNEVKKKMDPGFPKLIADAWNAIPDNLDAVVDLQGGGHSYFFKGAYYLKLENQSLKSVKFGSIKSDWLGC

Series [3] addresses T3, Matrix metalloproteinase-9 (Homo sapiens, UniProt P14780). Kind of series: Inhibition of MMP9 (unknown origin) using Mca-KLPGL-Dnp-AR as substrate preincubated for 30 mins followed by substrate addition measured after 1 hr by fluorescence assay. In a few lines: as §1
The target in series [4] is T2, 72 kDa type IV collagenase. Kind of series: Inhibition of MMP2 (unknown origin) using Mca-KLPGL-Dnp-AR as substrate at 100 uM preincubated for 30 mins followed by substrate addition measured after 1 hr by fluorescence assay relative to control. In a few lines: as §1
Target sequence in this assay (P08253 110-660 limits assumed): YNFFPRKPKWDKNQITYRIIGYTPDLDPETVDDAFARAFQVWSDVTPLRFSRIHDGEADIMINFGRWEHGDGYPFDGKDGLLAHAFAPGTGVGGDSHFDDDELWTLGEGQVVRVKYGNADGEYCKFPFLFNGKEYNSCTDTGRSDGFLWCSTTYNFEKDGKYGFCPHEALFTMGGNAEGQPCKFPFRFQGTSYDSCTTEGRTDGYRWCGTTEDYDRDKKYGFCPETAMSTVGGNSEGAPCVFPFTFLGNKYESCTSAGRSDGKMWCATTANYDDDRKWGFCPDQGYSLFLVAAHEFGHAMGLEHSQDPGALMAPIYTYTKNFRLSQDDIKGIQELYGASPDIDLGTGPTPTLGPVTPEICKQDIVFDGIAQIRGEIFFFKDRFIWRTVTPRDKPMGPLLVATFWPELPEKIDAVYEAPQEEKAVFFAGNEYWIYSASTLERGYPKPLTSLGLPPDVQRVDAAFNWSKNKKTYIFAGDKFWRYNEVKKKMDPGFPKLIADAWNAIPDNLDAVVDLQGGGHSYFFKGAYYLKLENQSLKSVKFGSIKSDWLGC
Series [5] has as its target T3, Matrix metalloproteinase-9. Kind of series: Inhibition of MMP9 (unknown origin) using Mca-KLPGL-Dnp-AR as substrate at 100 uM preincubated for 30 mins followed by substrate addition measured after 1 hr by fluorescence assay relative to control. In a few lines: as §1
Series [6] deals with T4, Disintegrin and metalloproteinase domain-containing protein 17 (Homo sapiens, UniProt P78536). Kind of series: Inhibition of ADAM17 in human THP1 cells assessed as inhibition of LPS-stimulated TNFalpha cleavage at 25 uM after 1 hr by AlphaScreen assay relative to control. The class given is cell-based. The following applies: THP-1. In a few lines:
(§2)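 THP-1 cells grown in RPMI 1640 with 10% FBS and 0.05 mM 2-mercaptoethanol; 3000 cells per well. Compound given in 3% DMSO for 1 h, then LPS added (1 μg/mL final) and cells incubated overnight at 37 °C. TNFα detected by AlphaScreen using anti-TNFα acceptor beads and streptavidin donor beads, each step 1 h in the dark at RT.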
Background: Alpha assays give light when donor and acceptor beads are brought close together.

Series [7] addresses T5, Disintegrin and metalloproteinase domain-containing protein 10 (Homo sapiens) (UniProt O14672).
T5 sequence (whole entry): T1 sequence (O14672 whole entry)
Kind of series: Inhibition of ADAM10 in human A549 cells assessed as inhibition of betacellulin shedding at 40 uM after 1 hr by ELISA. In kind it is cell-based. Summed up: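 A549 cells were tested for betacellulin shedding at 40 μM, with Marimastat at 10 μM as control.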
For orientation: An ELISA detects its analyte on a solid surface through an enzyme-linked reagent.

A further series deals with HepG2. Kind of series: Cytotoxicity against human HepG2 cells assessed as inhibition of cell viability up to 33 uM after 72 hrs by CellTiter-Glo assay. The class given is cell-based. The following applies: hepg2, 72 h.
The subject of another series is MDA-MB-231. Kind of series: Cytotoxicity against human MDA-MB-231 cells assessed as inhibition of cell viability up to 33 uM after 72 hrs by CellTiter-Glo assay. The class given is cell-based. The following applies: mda-mb-231, 72 h.
Series [8] addresses T4, Disintegrin and metalloproteinase domain-containing protein 17. Kind of series: Inhibition of ADAM17 in human THP1 cells assessed as inhibition of LPS-stimulated TNFalpha cleavage after 1 hr by AlphaScreen assay. In kind it is cell-based, THP-1. Summed up: as §2
For series [9] the target is unchanged. Kind of series: Inhibition of ADAM17 in HTSMC assessed as inhibition of DDR1 shedding by immunoblot analysis. Background: A western blot detects proteins with antibodies after separation by electrophoresis.
Series [10] has the same target. Kind of series: Inhibition of ADAM17 in HTSMC assessed as inhibition of DDR1 shedding at 10 to 40 uM by immunoblot analysis relative to control.
The target is the same in series [11]. Kind of series: Inhibition of ADAM17 in human HT1080 cells assessed as inhibition of cell invasion after 5 to 24 hrs by Transwell assay. In kind it is cell-based. The following applies: HT-1080.
For series [12] the target is unchanged. Kind of series: Inhibition of ADAM17 in human SK-MEL-28 cells assessed as inhibition of notch shedding at 25 uM relative to control. In kind it is cell-based.
Series [13] deals with A549. Kind of series: Potentiation of etoposide-mediated inhibition of human A549 cell viability at 40 uM incubated for 1 hr followed by etoposide addition measured after 72 hrs by CellTiter-Glo assay. The class given is functional, cell-based. Summed up:
(§3)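 A549 cells (1250 per well) in serum-free F12 were pretreated 1 h at 37 °C with 40 μM final test compound. Gefitinib, etoposide or doxorubicin was then added as 10-point 1:3 dilutions from 300 μM. After 72 h, viability was read by CellTiter-Glo luminescence and scaled between 100 μM gefitinib (0%) and 1% DMSO (100%).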

Series [14] deals with A549. Kind of series: Potentiation of doxorubicin-mediated inhibition of human A549 cell viability at 40 uM incubated for 1 hr followed by doxorubicin addition measured after 72 hrs by CellTiter-Glo assay. The class given is functional, cell-based. In a few lines: as §3
For series [15], the system named is ADAM17 (Homo sapiens). Kind of series: Inhibition of ADAM17 in HCC1806 cells assessed as inhibition of DDR1 shedding by immunoblot analysis.
For series [16], the system named is ADAM17 (Homo sapiens). Kind of series: Inhibition of ADAM17 in HCC1806 cells assessed as inhibition of DDR1 shedding at 10 to 40 uM by immunoblot analysis relative to control.
In series [17] the target is T4, Disintegrin and metalloproteinase domain-containing protein 17. Kind of series: Inhibition of ADAM17 in human EAhy926 cells assessed as inhibition of neprilysin shedding at 15 uM relative to control. In kind it is cell-based.

The structures appear in SMILES notation. Calls of active or inactive are those of the source. No cut-off for these calls is given here. Where only a bound is given, the exact number is not on record here.

T4 sequence (P78536 whole entry, the tested form may be a part): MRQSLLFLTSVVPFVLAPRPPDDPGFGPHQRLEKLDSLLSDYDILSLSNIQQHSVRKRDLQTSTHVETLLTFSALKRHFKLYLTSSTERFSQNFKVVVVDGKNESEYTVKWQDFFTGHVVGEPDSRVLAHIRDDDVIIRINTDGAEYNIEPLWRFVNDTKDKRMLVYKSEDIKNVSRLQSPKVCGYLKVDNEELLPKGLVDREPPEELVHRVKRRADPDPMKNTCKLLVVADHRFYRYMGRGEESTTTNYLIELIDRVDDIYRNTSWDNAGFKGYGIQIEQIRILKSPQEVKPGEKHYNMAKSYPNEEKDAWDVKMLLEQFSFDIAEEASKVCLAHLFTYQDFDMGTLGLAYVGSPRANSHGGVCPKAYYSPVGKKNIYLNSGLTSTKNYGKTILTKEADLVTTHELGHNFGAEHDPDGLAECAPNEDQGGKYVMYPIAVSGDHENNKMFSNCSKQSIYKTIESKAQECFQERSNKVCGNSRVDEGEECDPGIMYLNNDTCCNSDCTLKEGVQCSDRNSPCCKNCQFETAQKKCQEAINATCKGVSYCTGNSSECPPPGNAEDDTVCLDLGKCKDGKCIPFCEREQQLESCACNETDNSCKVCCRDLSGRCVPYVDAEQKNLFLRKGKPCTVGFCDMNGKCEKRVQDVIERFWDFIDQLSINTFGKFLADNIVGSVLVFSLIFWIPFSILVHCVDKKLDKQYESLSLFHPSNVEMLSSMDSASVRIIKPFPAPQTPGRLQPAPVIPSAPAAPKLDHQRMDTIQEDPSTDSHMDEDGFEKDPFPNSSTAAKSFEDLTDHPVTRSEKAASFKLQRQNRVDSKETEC
T3 sequence (P14780 whole entry): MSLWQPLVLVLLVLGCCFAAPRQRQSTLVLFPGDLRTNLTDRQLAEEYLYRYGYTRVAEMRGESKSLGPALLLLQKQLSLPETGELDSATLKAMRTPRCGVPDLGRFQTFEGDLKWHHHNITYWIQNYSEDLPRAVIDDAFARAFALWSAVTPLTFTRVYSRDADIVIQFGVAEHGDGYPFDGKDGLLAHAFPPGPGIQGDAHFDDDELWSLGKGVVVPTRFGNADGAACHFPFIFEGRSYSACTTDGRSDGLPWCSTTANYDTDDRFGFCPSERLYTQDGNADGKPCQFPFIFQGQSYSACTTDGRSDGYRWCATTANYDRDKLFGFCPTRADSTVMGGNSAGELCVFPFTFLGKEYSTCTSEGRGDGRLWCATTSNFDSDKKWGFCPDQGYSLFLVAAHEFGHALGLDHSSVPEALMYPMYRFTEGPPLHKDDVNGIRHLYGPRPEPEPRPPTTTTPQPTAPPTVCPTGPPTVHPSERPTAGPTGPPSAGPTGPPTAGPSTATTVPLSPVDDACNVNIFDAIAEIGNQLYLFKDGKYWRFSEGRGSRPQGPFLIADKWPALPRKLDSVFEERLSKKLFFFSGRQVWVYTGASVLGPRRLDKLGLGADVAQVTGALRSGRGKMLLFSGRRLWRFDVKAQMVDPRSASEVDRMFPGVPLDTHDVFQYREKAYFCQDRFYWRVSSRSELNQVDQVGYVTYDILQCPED

One may read the IC50 as the concentration at which inhibition is half-maximal. In general, inhibition refers to the relative decrease from the control value, in per cent. Regarding `CCCC[C@H]1CN([C@@H](Cc2ccc(O)cc2)CN2CCC[C@H]2CN2C(=O)C(=O)NC[C@H]2Cc2ccc3ccccc3c2)C(=O)C(=O)N1CCC12CC3CC(CC(C3)C1)C2`, the IC50 in series [1], in series [2] and in series [3] was greater than 100 µM in each case. The inhibition in series [4] came out at 0%; in series [5] it was 0%; in series [6], 57%; in [7], 0%.

On to `O=C1NC[C@@H](Cc2ccc(O)cc2)N(C[C@@H]2CCCN2C[C@@H](Cc2ccc3ccccc3c2)N2CC(Cc3ccc(O)cc3)N(CCC34CC5CC(CC(C5)C3)C4)C(=O)C2=O)C1=O` (single isomer, unassigned), for which the IC50 in [1] is greater than 100 µM; in series [8] it was 100 µM. The Activity entry in the series with HepG2 and in the series on MDA-MB-231 was “Non-toxic” throughout. Further, the inhibition is 43% in series [6]; “Dose-dependent effect” in series [9]; 59% in series [10]; “Dose-dependent effect” in series [11]; 0% in series [7]; 0% in [12]. Moreover, the figures for the inhibition result in the series on ADAM17 (Homo sapiens) [15] and in the series on ADAM17 (Homo sapiens) [16] were “Dose-dependent effect” and 59%, respectively. Also, the outcome in the series with A549 [13] and in the series on A549 [14] was inactive.

Turning to `O=C1NC[C@H](Cc2ccccc2)N(C[C@@H]2CCCN2C[C@@H](CC2CCCCC2)N2C[C@H](Cc3ccc(O)cc3)N(CCc3ccccc3)C(=O)C2=O)C1=O`, the IC50 in series [1], in series [2] and in [3] was greater than 100 µM throughout. In addition, the inhibition is 0% in series [4]; 13% in series [5]; 36% in series [6]; 0% in series [7]; 62% in series [17]. Besides, the Activity result in the series with HepG2 and in the series with MDA-MB-231 was “Non-toxic” each time.

These data come from ChEMBL document CHEMBL3593206, “SAR Studies of Exosite-Binding Substrate-Selective Inhibitors of A Disintegrin And Metalloprotease 17 (ADAM17) and Application as Selective in Vitro Probes” (J Med Chem, 2015).
